No end group written: not given here.
Target: HLA-B*3501 (Homo sapiens, UniProt P01889, A329T/A93T/A95T/C349S/D201E/D98Y/E176V/E187L/E204Q/E69T/I218V/K202T/L119I/Q94N/R155S/R180L/S121R/S35A/S48A/T118I/V127L/V306I/V36M/Y140S/Y91F)
Assay type: binding
How it was run: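 Human 721.221 cells expressing HLA-B*3501 were stripped of bound peptides with mild acid (pH 3.2). They were incubated overnight at 4°C with fluorescein-labelled reference peptide LPSC(FL)ADVEF (250 nM fixed) plus competitor peptides (>80% HPLC purity) from 50 to 0.09 μM. After washing, bound labelled peptide was measured by flow cytometry. IC50 (50% inhibition of reference binding) was taken from exponential regression curves.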

Compound | IC50 [nM]
CC(C)C[C@H](NC(=O)CNC(=O)[C@@H](NC(=O)[C@@H](NC(=O)[C@H](C)NC(=O)[C@@H]1CCCN1C(=O)[C@@H](N)CC(C)C)C(C)C)C(C)C)C(=O)N[C@@H](CO)C(=O)N1CCC[C@H]1C(=O)NCC(=O)N[C@@H](CCC(=O)O)C(=O)N[C@@H](CCC(N)=O)C(=O)N[C@@H](CCC(=O)O)C(=O)N[C@@H](Cc1ccc(O)cc1)C(=O)O [LPAVVGLSPGEQEY] | 3100
APAVVGLSPGEQEY [APAVVGLSPGEQEY] | 2800
FPSDSWCYF [FPSDSWCYF, reference compound] | 4100
LAAVVGLSAGEQEY [LAAVVGLSAGEQEY] | 1700
LAAVVGLSPGEQEY [LAAVVGLSPGEQEY] | 2600
LGAVVGLSPGEQEY [LGAVVGLSPGEQEY] | 17400
LMAVVGLSPGEQEY [LMAVVGLSPGEQEY] | 6500
LPAVVGASPGEQEY [LPAVVGASPGEQEY] | 1300
LPAVVGLSAGEQEY [LPAVVGLSAGEQEY] | 1100
LWAVVGLSPGEQEY [LWAVVGLSPGEQEY] | 4700

Source: article PMC2193327 (The Journal of Experimental Medicine, 2001)
